Experiment [1] relates to KAP1 target genes in HCT116 (CDK9 inhibition). The experiment in a line: RT-qPCR of KAP1 target genes after flavopiridol treatment. Type of experiment: cell-based. The conditions noted are these: HCT116, 1 μM, 2 and 4 hr; relative to DMSO, normalized to U6, n=3; Figure 2M.
Experiment [2] has as its system Pol II (RPB1). Put plainly: AP / IP / co-IP from HCT116 nuclear extracts: Pol II. The experiment is classed as binding. The conditions noted are these: MNase, endogenous IP, Figures 2C, 2D, 6B. The method in brief: (§1)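 Tagged proteins were expressed in HCT116 cells by transfection for 48 hr. Nuclei were released by hypotonic swelling and 27-gauge needle lysis, then extracted for 45 min at 4°C in buffer C brought to 420 mM NaCl. Chromatin was digested with MNase (5 mM CaCl2, 10 min, 37°C). Clarified extract was bound to StrepTactin agarose for 2 hr at 4°C, washed 4X and eluted with desthiobiotin. Blots loaded 1% input.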

Experiment [3] relates to SMAD2. Put plainly: AP / IP / co-IP from HCT116 nuclear extracts: SMAD2. Type of experiment: binding. The conditions noted are these: Figures 3G–3I, 6B. The method in brief: as §1
Experiment [4] relates to CDK9. Put plainly: Co-IP from HCT116 nuclear extracts: CDK9. The experiment is classed as binding. The conditions noted are these: Figure 6B. In outline:
as §1

Experiment [5] deals with KAP1 target genes in shKAP1 HCT116 cells. Put plainly: Reconstitution assay, RT-qPCR of KAP1 target genes. Type of experiment: cell-based. Background: Real-time PCR tracks product formation cycle by cycle.
The subject of experiment [6] is KAP1 target gene promoters. Put plainly: FLAG ChIP-qPCR of reconstituted KAP1 proteins. The experiment is classed as cell-based. The conditions noted are these: shKAP1 HCT116, FLAG ChIP-qPCR, % Input, n=3, Figures 5I, 6F. The method in brief: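 Epitope-tagged KAP1 was re-expressed in shKAP1 HCT116 cells by 1 µg plasmid transfection over 48 hr. Anti-FLAG ChIP used 0.5% formaldehyde crosslinking (10 min) and 150 mM glycine quench. Beads were washed 4 times with each of RIPA, low-salt, high-salt, LiCl and TE buffers. Elution was 30 min at 65°C, de-crosslinking 4 hr at 65°C with proteinase K, and read-out was qPCR.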

In experiment [7] the test system is Pol II at KAP1 target gene promoters. The experiment in a line: ChIP-qPCR of Pol II after reconstitution. The experiment is classed as cell-based. The conditions noted are these: shKAP1 HCT116 reconstituted, n=3, Figure 6F. In outline: (§2)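 shKAP1 HCT116 cells were transfected with 1 µg epitope-tagged plasmid (PolyJet) and harvested after 48 hr. Cells were crosslinked in 0.5% formaldehyde (10 min, room temperature), quenched with 150 mM glycine and lysed in Farnham buffer at 10×10^6 cells/mL. Beads were washed in RIPA, low-salt, high-salt (500 mM NaCl), LiCl and TE buffers, eluted in NaHCO3/SDS (30 min, 65°C) and de-crosslinked with proteinase K (4 hr, 65°C), then read by qPCR.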

Experiment [8] relates to SMAD2 at KAP1 target gene promoters. Put plainly: ChIP-qPCR of SMAD2 after reconstitution. The experiment is classed as cell-based. The conditions noted are these: shKAP1 HCT116 reconstituted, n=3, Figure 6F. In outline:
as §2

Experiment [9] has as its system CDK9 at KAP1 target gene promoters. The experiment in a line: ChIP-qPCR of CDK9 after reconstitution. The experiment is classed as cell-based. Particulars: shKAP1 HCT116 reconstituted, n=3, Figure 6F. The method in brief:
as §2

As for `CN1CC[C@H](c2c(O)cc(O)c3c(=O)cc(-c4ccccc4Cl)oc23)[C@H](O)C1` [flavopiridol, Flavopiridol], the “expression of KAP1 target genes after flavopiridol” value in experiment [1] was “dampened expression of KAP1 target genes”.

As to “KAP1: wild-type KAP1, STREP- or FLAG-tagged”, in experiment [2], the “association with Pol II in nuclear extracts” value is “co-purifies with both ectopically expressed and endogenous KAP1”. Also, the “association with SMAD2 in nuclear extracts” value in experiment [3] is “interactions between ectopically expressed and endogenous proteins”; in experiment [3] (listed as WT KAP1) it was “associates with all three factors”. Also, in experiment [4], the “association with CDK9 in nuclear extracts” value is “associates with all three factors”. In addition, the “restoration of KAP1 target gene expression (WT and point mutants)” value in experiment [5] (shKAP1 HCT116, 48 hr, relative to shNT+GFP, normalized to RPL19, n=3, Figure 5H) was “restored KAP1 target gene expression”. The “restored expression of all tested genes over GFP-expressing cells” value in [5] (shKAP1 HCT116, n=3, Figure 6E) is given as ~ 2 fold. For the same compound, the “localization to KAP1 target gene promoters” value in experiment [6] was “able to localize to both C1 (SMAD2+) and C2/C3 (SMAD2-) gene promoters”; in experiment [6] (listed as WT KAP1) it was “localized to all tested gene promoters”. Further, the “promoter recruitment of Pol II” value in experiment [7] is “facilitate recruitment of Pol II and CDK9”. Besides, in experiment [8], the “promoter recruitment of SMAD2” value was “only facilitated SMAD2 recruitment to C1 (SMAD2+) gene promoters”. Moreover, the “promoter recruitment of CDK9” value in [9] was “facilitate recruitment of Pol II and CDK9”.

Source of the values: PMC7305985 (Molecular cell, 2020).
